Measured values from PubChem BioAssay AID720543 (The Scripps Research Institute Molecular Screening Center, 2013).
The campaign covered roughly 370,000 compounds. About 2,000 (0.54%) were called active. The full list was thinned out, with actives kept by preference. Values without a mark were called inactive.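 Rule for the calls: active = inhibition exceeding the mean over every tested compound plus 3 SD (cut at about 30% in these data); inactive = the rest.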

Biological target: (Lyso)-N-acylphosphatidylethanolamine lipase (Mus musculus) (UniProt Q8VD66)
Sequence (Q8VD66 whole entry, looked up): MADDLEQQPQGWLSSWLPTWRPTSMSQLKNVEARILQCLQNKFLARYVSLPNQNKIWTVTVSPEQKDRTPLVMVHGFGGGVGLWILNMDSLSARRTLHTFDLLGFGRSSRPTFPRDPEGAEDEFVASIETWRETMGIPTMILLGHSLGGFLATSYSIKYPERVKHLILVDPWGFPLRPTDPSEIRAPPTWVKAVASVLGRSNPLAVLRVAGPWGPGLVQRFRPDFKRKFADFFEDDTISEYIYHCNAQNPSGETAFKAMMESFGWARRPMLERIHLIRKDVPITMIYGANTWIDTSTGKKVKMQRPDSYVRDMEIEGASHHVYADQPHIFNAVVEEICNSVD
Assay: ABHD4 inhibitors, primary screen, biochemical, fluorescence polarization, mouse (AID 720543);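 note: 0% = plate median of compound wells and 100% = S159A mutant with DMSO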
Details: purified mABHD4, FP-Rh probe fluorescence polarization; at 8.92 µM; active compounds read high
How it was run: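 Assay system: wild-type mouse ABHD4 protein; compound: single nominal dose of 8.92 µM, 0.89% DMSO final; schedule: 45 min + 60 min at 25 °C; measured by: FP readout, ex 525 nm / em 598 nm; evaluation: % inhibition of FP-Rh probe binding versus controls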

SMILES	inhibition
CN(C1CCS(=O)(=O)C1)S(=O)(=O)c1ccc2ccccc2c1 (stereo unspecified)	3.99%
CCOc1ccc(Oc2c(Cl)cnn(-c3ccc(C)cc3)c2=O)cc1	5.6%
CCN(CC)C(=O)CC[C@H]1CC[C@]2(CCCN(Cc3ccc(Cl)cc3)C2)O1	-3.65%
COCC(=O)Nc1c(C(=O)N2CCCC2)oc2ccccc12	-0.25%
CC1(C)OC(=O)C(=CNC(CO)C(=O)O)C(=O)O1 (stereo unspecified)	5.15%
CCCNC(=O)Nc1ccc2c(c1)C(=O)N(C)[C@H]1CC[C@H](CC(=O)NCC3CCCCC3)O[C@@H]1CO2	12.2%
CN(C)c1ccc(NC(=O)NC2CCCCN(Cc3ccc(Cl)cc3)C2=O)cc1 (stereo unspecified)	14%
CCOc1ccc(Br)cc1CSC(=N)N	4.65%
O=C(NCCCc1ccccc1)[C@H](Cc1ccccc1)NC1(C(=O)NCCc2c[nH]c3ccccc23)CCC1	-14.2%
FC(F)(F)c1cccc(NC(=S)OC2CCC23CCC(c2ccccc2)CC3)c1 (stereo unspecified)	-21.8%
O=C(O)c1ccc2c(c1)C(=O)N(c1ccc(/C=C/C(=O)c3ccccc3)cc1)C2=O	39.1% (active)
CCOc1ccccc1NS(=O)(=O)c1c[nH]c(C(=O)OC)c1	-5.46%
COc1ccc2c(C(C)c3ccc(N)cc3)cn(C)c2c1 (stereo unspecified)	-3.15%
Cc1ccc(C)c(NS(=O)(=O)c2ccc(OCC(=O)NCc3cccnc3)cc2)c1	-3.89%
C=CCN1C(=O)[C@@H](CC(=O)NCCCOCCCC)[C@]2(C(=O)OCC)CCCCC/C=C/12	-1.53%
Cc1cc(C)c(S(=O)(=O)NN=C2c3ccccc3[C@H]3Cc4csc[n+]4[C@@H]23)c(C)c1	33.3% (active)
O=C(Nc1cc(S(=O)(=O)Nc2ccc(Cl)cc2)ccc1O)c1ccc(F)cc1F	-6.3%
CCN1C(=O)/C(=C\N2CCOCC2)SC1=S	9.79%
CCCN1C(=O)c2[nH]nc(-c3ccccc3)c2C1c1ccccc1 (stereo unspecified)	-7.15%
COC(=O)c1c(-c2ccc(OC)cc2)c2c(c3c4cc(OC)ccc4n(S(=O)(=O)c4ccc(F)cc4)c13)C(=O)N(C)C2	-0.06%
Nc1nc2c(ncn2[C@@H]2O[C@H](C(=O)N[C@@H](Cc3ccccc3)C(=O)NCc3ccccc3)[C@@H](O)[C@H]2O)c(=O)[nH]1	1.72%
O=C(O)C1C2CC2CN1C(=O)c1ccc(Cl)cc1Cl (stereo unspecified)	0.74%

SMILES	inhibition
COc1cc(/C=C/C(=O)O)cc(S(=O)(=O)Nc2ccccc2C(=O)NCCc2ccccc2)c1OC	6.19%
Cc1ccc(S(=O)(=O)N[C@H](CO)C(C)C)cc1	-3.46%
C#CCN([C@H](C(=O)OC)C(C)CC)S(=O)(=O)c1ccccc1Br (stereo partly specified)	-0.06%
CCCC1CCC2(CCCN2CCOC(=O)NCc2ccccc2)CC1 (stereo unspecified)	-7.41%
C=CCN1C(C(=O)OC)CN(Cc2cn(Cc3ccccc3)nn2)CCS1(=O)=O (stereo unspecified)	-0.95%
NC(=O)CCC(NS(=O)(=O)c1ccc(Cl)cc1)C(=O)NCc1ccccc1Cl (stereo unspecified)	1.64%
COc1ccc(S(=O)(=O)NC(C)c2ccccc2)cc1C(=O)N1CCCCC1 (stereo unspecified)	3.07%
CC1(C)CC(=O)C(C2c3ccccc3S(=O)(=O)c3ccccc32)C(=O)C1	0.77%
CCOc1ccc2nc(Nc3nc4ccc(NC(C)=O)cc4s3)sc2c1	35.1% (active)
C/C(=N/N1CCN(Cc2cccc3ccccc23)CC1)c1cccnc1	-2.15%
CCn1c(SCC(=O)Nc2cccc(F)c2)nnc1-c1cc2cc(Br)ccc2o1	-4.13%
N#C/C(=C\c1ccc(O)c(O)c1)C(=O)NCc1ccccc1	47% (active)
CCOC(=O)C1=C(C)N=C2c3ccccc3C(=O)C2C1c1ccc(Br)cc1 (stereo unspecified)	46.9% (active)
Cc1cc(/C=N/Nc2ccc([N+](=O)[O-])cn2)c(C)n1-c1cccc(C(=O)O)c1	45.6% (active)
CCOC(=O)C1=C(C)NC(SC)=NC1c1ccccc1 (stereo unspecified)	4.01%
CC(C)NC(=O)/C(C#N)=C\c1ccc(N(C)C)c(Br)c1	3.76%
O=C1CCN(C(=O)Nc2ccccc2)N1	6.15%
COc1ccccc1-c1sc2ccccc2c1-c1ccc(Br)nc1	-9.92%
CCC1(CC)NC(=O)N(CC(=O)OCC(=O)Nc2ccc(C(F)(F)F)cc2)C1=O	-3.48%
COc1ccc(-n2c(SCC(=O)Nc3ccc4cn[nH]c4c3)nnc2-c2cccnc2)cc1	0.5%
COc1ccc(C(=O)CSc2nnc(-c3cnccn3)n2-c2ccc(C)cc2)cc1	-7.18%
CC(=O)Nc1ccc(OC[C@@H](O)CN2CCC(C(O)(c3ccccc3)c3ccccc3)CC2)cc1	-3.77%

SMILES	inhibition
O=C(NCC1COc2ccccc2O1)c1ccc(NC(=O)c2cc(F)ccc2F)cc1 (stereo unspecified)	5.07%
Oc1ccc(N=Cc2sc3ccccc3c2Cl)cc1	88.4% (active)
O=C(Nn1c(SCc2ccc([N+](=O)[O-])cc2)nc2ccccc2c1=O)c1ccc(F)cc1	-52.4%
COCCCNC(NC(=O)c1ccc(C)cc1)C(Cl)(Cl)Cl (stereo unspecified)	-5.04%
CC(=O)O[C@@]1(C(C)=O)CCC2[C@H]3C=C(C)C4=CC(=O)CC[C@@]4(C)C3CC[C@]21C (stereo partly specified)	5.34%
O=C(c1cccnc1)N(c1cc2sc(=O)oc2c2ccccc12)S(=O)(=O)c1ccccc1	61.7% (active)
CN1CCN(C(=O)C(=O)c2cn(CC(=O)N3CCCC3)c3ccccc23)CC1	8.39%
Cc1ccc(NC2CCCN(C(=O)CCC3(C)CC3)C2)cc1C (stereo unspecified)	8.21%
Cc1[nH]nc2c1C(c1ccc(Br)cc1)NC2=O (stereo unspecified)	7.99%
Cc1ccccc1OCC(=O)NCC(=O)OCC(=O)c1ccc2ccccc2c1	3.01%
COC(=O)[C@]12C[C@H](CC(=O)NCc3cccc4ccccc34)C(=O)N(CCc3ccc(OC)c(OC)c3)C1=C[C@H](C1CCCC1)O[C@@H]2C	-10.3%
NC1=CC(=O)C(=O)c2cccnc21	59.2% (active)
O=C(c1ncn2c1c(=O)[nH]c1ccccc12)N1CCc2ccccc2C1	-9.48%
CCOC(=O)C1(S(=O)(=O)c2ccc(Cl)cc2)CCN(Cc2ccccc2)CC1	-3.97%
CN(C)CCCN(Cc1cc2cc3c(cc2[nH]c1=O)OCCO3)C(=O)NC1CCCCC1	1.3%
O=C1C(=O)N(Cc2ccc(-c3ccsc3)cc2)c2ccc(OC(F)(F)F)cc21	1.83%
O=[N+]([O-])c1cc(S(=O)(=O)Nc2cccc(Cl)c2)ccc1N=Nc1c(O)[nH]c2ccccc12	7.74%
CC(C)(C)NC(=O)NC(=O)COC(=O)Cn1c(C(F)(F)F)nc2ccccc21	1.11%
C=C1C(C(C)C)N(C)C2=NC(c3ccccc3)CC(=O)N12 (stereo unspecified)	-4.4%
O=[N+]([O-])c1cc(Cl)cc(/C=N/NC(=S)Nc2cc(S(=O)(=O)N3CCOCC3)ccc2Cl)c1O	32.2% (active)
COc1ccc(Br)cc1/C=N/Nc1ccc(Cl)c(C(=O)O)c1	40.3% (active)
CCOC(=O)[C@H]1Nc2ccc(Cl)cc2[C@@H]2[C@H]1C1CC(c3ccccc31)N2C(=O)OCc1ccccc1 (stereo partly specified)	46.2% (active)

SMILES	inhibition
O=C(c1cccc(C(F)(F)F)c1)N1CC[C@H]2[C@H](CCCN2Cc2cc(F)cc(F)c2)C1	-3.78%
CC(=O)OCCN1CCCC12CCC(c1ccccc1)CC2 (stereo unspecified)	0.33%
Cc1ccc(C)c(NC(=O)NNC(=O)c2ccc3ccccc3c2O)c1	8.45%
CC(C)c1ccc(NC(=S)NC2CC3C=CC2C3)cc1 (stereo unspecified)	-0.07%
O=[N+]([O-])c1cc(Br)c(O)c(/C=N/Nc2nc3ccccc3s2)c1	38.8% (active)
CC1CCN(c2ccc(C(=O)O)cc2NS(=O)(=O)c2ccc(Br)s2)CC1	40.3% (active)
COCCOC(=O)c1sc(=S)n(CCOC)c1N	52.1% (active)
COC(=O)[C@@]12CCCCC=C1N(CCc1ccc(Cl)cc1)C(=O)[C@H]2CC(=O)NCc1ccc(OC)c(OC)c1	-1.49%
COCCNC(=S)c1ccc(OC)cc1	4.41%
CC(=O)N1N=C(c2ccncc2)OC1(Cc1ccccc1)Cc1ccccc1	-3.49%
COC(=O)[C@H](C(C)C)N(CCc1cn(Cc2ccccc2)nn1)S(=O)(=O)c1ccc(F)cc1Br	-6.45%
CCOc1ccc(/C(O)=C2\C(=O)C(=O)N(c3ccc(OC)cc3)C2c2ccccc2[N+](=O)[O-])cc1 (stereo unspecified)	5.37%
CN(C(=O)CCn1c(=S)oc2ccccc21)C1CCCCC1	0.63%
Cc1cccc(C)c1NC(=O)CS(=O)CC(=O)N1CCN(c2ccccc2)CC1 (stereo unspecified)	-7.61%
Cc1cccc(NC(=O)C[C@H]2CC[C@H]3[C@@H](COc4ccc(NC(=O)Nc5ccccc5)cc4C(=O)N3C)O2)c1	7.9%
CC(C)C(C#CC1CC1)N(Cc1ccc2c(c1)OCO2)C(N)=NC(=O)/C=C/c1cccc(C(F)(F)F)c1 (stereo unspecified)	4.25%
CC(=O)Nc1ccc(NC(=O)CSC2=NS(=O)(=O)c3ccccc3N2)cc1	0.67%
Cc1ccc(Cn2cc(CN3[C@@H](CC(C)C)COc4ccc(Cl)cc4S3(=O)=O)nn2)cc1	4.37%
Brc1ccccc1C1Nc2cccc3cccc(c23)N1	45.1% (active)
COc1ccc2nc(Nc3nc4ccc(NC(C)=O)cc4s3)sc2c1	37.7% (active)
